# In PubChem BioAssay AID624302 (The Scripps Research Institute Molecular Screening Center, 2012):
# Calls of active or inactive are those of the source.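 The calls were made as follows: active = relative luminescence ratio of 1.25 or more at any tested dose; inactive = ratio below 1.25 at every dose.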
# Biological target: Nuclear receptor subfamily 0 group B member 1 (Homo sapiens) (UniProt P51843)
# Experiment: relief of Gal4-DAX1 luciferase repression – cell-based, luminescence, HEK293, powder samples, assay provider, dose response (AID 624302)
# Settings: luciferase reporter luminescence, at 100 µM, hits give high values
# How it was run: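 Test system: HEK293 with GAL4-DAX1 fusion and Gal4-tk-luc reporter. Control set: DMSO wells. Compound dosing: 100 µM single dose plus 3-point 1:2 series from 50 µM. Detection: luciferase reporter luminescence. Read-out: luminescence relative to DMSO wells.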
# Nuclear receptor subfamily 0 group B member 1 (Homo sapiens), sequence (P51843 207-470 limits assumed): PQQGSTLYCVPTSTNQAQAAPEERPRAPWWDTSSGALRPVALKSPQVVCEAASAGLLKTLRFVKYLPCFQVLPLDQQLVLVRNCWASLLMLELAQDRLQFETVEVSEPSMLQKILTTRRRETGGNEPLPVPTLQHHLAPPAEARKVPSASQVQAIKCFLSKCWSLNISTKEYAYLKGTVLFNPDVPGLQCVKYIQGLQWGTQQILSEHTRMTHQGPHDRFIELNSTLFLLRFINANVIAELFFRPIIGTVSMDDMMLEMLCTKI
row,Compound,relative luminescence ratio
1,CSc1ccccc1C(=O)Nc1ccc2c(c1)OCCO2,0.51 (inactive)
2,O=C(Cc1cccs1)Nc1ccc2c(c1)OCO2,0.62 (inactive)
3,O=C(Nc1ccc2c(c1)OCO2)c1ccc2ccccc2c1,0.02 (inactive)
4,Cn1c(=O)n(C)c2cc(C(=O)Nc3ccc4c(c3)OCO4)ccc21,1.77
5,COc1cccc(C(=O)Nc2ccc3c(c2)OCO3)c1,0.16 (inactive)
6,Cc1occc1C(=O)Nc1ccc2c(c1)OCO2,0.21 (inactive)
7,O=C(Nc1ccc2c(c1)OCCO2)c1ccc2ccccc2c1,0.02 (inactive)
8,CSc1ccccc1C(=O)Nc1ccc2c(c1)OCO2,0.41 (inactive)
9,O=C(Nc1ccc2c(c1)OCO2)c1cccs1,0.38 (inactive)
10,COc1ccc(OC)c(C(C)NC(=O)c2ccccc2Cl)c1 (centres undefined),0.39 (inactive)
11,Cc1cc(C(=O)Nc2ccc3c(c2)OCO3)cs1,0.26 (inactive)
12,COc1ccc(OC)c(C(C)NC(=O)c2ccccc2C)c1 (centres undefined),0.42 (inactive)
13,CN(C)c1cccc(C(=O)Nc2ccc3c(c2)OCCO3)c1,0.05 (inactive)
14,O=C(Nc1ccc2c(c1)OCO2)c1ccc(C2SCC(=O)N2Cc2ccccc2)cc1 (centres undefined),0.01 (inactive)
15,Cn1c(=O)n(C)c2cc(C(=O)Nc3ccc4c(c3)OCCO4)ccc21,2.25
16,COc1ccc(OC)c(C(C)NC(=O)c2cccc3ccccc23)c1 (centres undefined),0.01 (inactive)
17,O=C(Nc1ccc2c(c1)OCO2)c1ccc(C2SCC(=O)N2Cc2ccco2)cc1 (centres undefined),0.01 (inactive)

# Other lines, results leading:
row,relative luminescence ratio,Compound
1,0.3 (inactive),COc1ccc(OC)c(C(C)NC(=O)c2ccc(Cl)cc2)c1 (centres undefined)
2,0.39 (inactive),COc1ccc(OC)c(C(C)NC(=O)c2ccccc2F)c1 (centres undefined)
3,0.02 (inactive),COc1cccc(C(=O)Nc2ccc3c(c2)OCCO3)c1
4,0.31 (inactive),COc1ccc(OC)c(C(C)NC(=O)c2ccc3c(c2)OCCO3)c1 (centres undefined)
5,0.63 (inactive),COc1ccc(OC)c(C(C)NC(=O)c2cccc(F)c2)c1 (centres undefined)
6,0.38 (inactive),COc1ccc(OC)c(C(C)NC(=O)c2ccc(C)cc2)c1 (centres undefined)
7,0.33 (inactive),COc1ccc(OC)c(C(C)NC(=O)c2ccc(F)cc2)c1 (centres undefined)
8,0.1 (inactive),COc1ccc(OC)c(C(C)NC(=O)c2ccc(C(C)(C)C)cc2)c1 (centres undefined)
9,0.23 (inactive),COc1ccc(OC)c(C(C)NC(=O)c2cccc(C)c2)c1 (centres undefined)
10,0.3 (inactive),COc1cccc(C(=O)NC(C)c2cc(OC)ccc2OC)c1 (centres undefined)
11,0.46 (inactive),COc1ccc(OC)c(C(C)NC(=O)c2ccccc2)c1 (centres undefined)
12,0.51 (inactive),COc1ccc(OC)c(C(C)NC(=O)c2c(F)cccc2Cl)c1 (centres undefined)
